Values without a mark were called inactive.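 Rule for the calls: active = growth inhibition above a set limit, 3 SD over mean compound inhibition, in both replicates (cut at about 43% in these data); inconclusive = above the limit in only one replicate; inactive = at or below the limit in both replicates.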

A short description of the assay: S. cerevisiae growth inhibition in restrictive medium, OD615, pilot screen, restrictive growth control, yeast lifespan reduction project (AID 706).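 Note: modified DeaD lifespan yeast strain shifted to restrictive glucose medium.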 The settings on record: OD615, 48 h, at 10 µM, active compounds read high. The method, boiled down: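 material = engineered S. cerevisiae DeaD strain | medium = glucose-based CSMM-D restrictive medium | times = 4 h pre-incubation, 48 h exposure at 30 °C | technique = OD615 absorbance reading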
As for `NC(=O)c1ccsc1NC(=O)c1ccco1`, the growth inhibition is 20.1%.
With `Cc1c(NC(=O)c2ccc3c(c2)OCO3)c(=O)n(-c2ccccc2)n1C` the figure was -23.4%; with `CCN1CCCC1CNC(=O)c1cc2c(-c3ccc(Cl)cc3)nn(C)c2s1` (stereo not drawn), 10.1%; with `COc1cc(OC)c(Nc2cc(C)nc3nc(C)nn23)cc1Cl`, -1.03%.
In the case of `O=C(O)COc1ccc2c(c1)OCCO2` it was -2.33%.
In the case of `COc1cc2c(C(=O)NCc3ccccn3)cn(CC(C)C)c(=O)c2cc1OC` it was -28.3%; in that of `COc1cccc(N(CC(=O)Nc2cccc(F)c2)S(C)(=O)=O)c1`, -12.3%.
With `O=C(C1CCN(S(=O)(=O)c2cccc3cccnc23)CC1)N1CCN(C2CCCC2)CC1`, the growth inhibition was 7.92%.
In the case of `CCC(=O)N1C(C(=O)O)CSC1c1ccc(OC)cc1` (stereo not drawn) it was 6.29%; in that of `c1ccc(OCCSc2ncnc3nc[nH]c23)cc1`, 15.4%; in that of `Cc1onc(-c2ccccc2Cl)c1C(=O)NCc1ccc2c(c1)cc(C)n2C`, -12.7%.
Take `CN(C)c1nc(Oc2ccc(C(=O)OCC(=O)Nc3ccccc3)cc2)nc(N(C)C)n1`: the growth inhibition was 5.01%.
In the case of `Cc1c(/C=N/n2cnnc2)c2ccccc2n1C` it was 11.6%.
With `CCOC(=O)CSc1ccc2nnc(-c3ccccc3)n2n1` the figure was -9.2%; with `O=C(Oc1ccccc1)N1CCN(c2ccc(F)cc2)CC1`, -5.32%; with `Cc1cc(Nc2cccc(C)c2C)n2nc(C)nc2n1`, -8.21%.
In the case of `COc1ccc(N=C2SC(C(=O)O)CC(=O)N2C)cc1` (stereo not drawn), the growth inhibition was 7.82%.
With `CC(CCc1ccccc1)C(=O)NO` (stereo not drawn) the figure was -10.5%.
In the case of `Cc1cc(=O)[nH]c(SCc2cc(Cl)ccc2OC(F)F)n1` it was 15.1%.
Take `COc1ccc(OC)c(S(=O)(=O)n2nc(-c3ccccc3)cc2N)c1`: the growth inhibition was -2.54%.
In the case of `O=C(NCc1cn2ccccc2n1)c1ccc(Br)o1` it was -0.96%; in that of `COc1ccc(N2CCN(C(=O)c3ccc(CS(=O)(=O)c4ccc(OC)cc4)o3)CC2)cc1`, -3.61%; in that of `COc1ccc(OC)c(NC(=O)CSc2nnc(Cn3c(=O)sc4ccccc43)n2C)c1`, -1.53%.

For the origin of these results see PubChem BioAssay.
